Laboratory results published in ChEMBL document CHEMBL1142436, “Design and synthesis of 4-substituted indolo[3,2-e][1,2,3]triazolo[1,5-a]pyrimidine derivatives with antitumor activity” (2008).

Legend:
Assay type in all cases: functional
[1] = test system: K562; assay: Growth inhibition of human K562 cells after 48 hrs; conditions: K562, 48 h; for TGI: read-out: pTGI (converted)
Procedure, shortened: (§1)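 NCI ~60-line screen. Cells were grown in RPMI 1640 with 5% FBS and 2 mM L-glutamine and plated at 5000–40000 cells/well. After a 24 h preincubation, five drug concentrations from DMSO stocks were added for 48 h at 37 °C. Cells were TCA-fixed, stained with SRB and read at 515 nm. GI50 was taken from time-zero and control absorbances and reported as pGI50.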

[2] = test system: T47D; assay: Growth inhibition of human T47D cells after 48 hrs; conditions: for TGI: read-out: pTGI (converted)
Procedure, shortened: (§2)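 NCI 60-line screen: cells in RPMI 1640 with 5% FBS and 2 mM L-glutamine, plated at 5000–40000 cells/well, grown 24 h (37 °C, 5% CO₂), then exposed to five 10-fold or ½-log dilutions (DMSO stock) for 48 h. Fixed with TCA (final 10% for adherent cells, 16% for suspension cells), then SRB stained with absorbance at 515 nm. GI50 from percentage growth relative to time-zero and control wells.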

[3] = test system: EKVX; assay: Growth inhibition of human EKVX cells after 48 hrs; procedure, shortened: as §1
[4] = test system: HOP-62; assay: Growth inhibition of human HOP62 cells after 48 hrs; conditions: HOP-62, 48 h; for TGI: read-out: pTGI (converted); procedure, shortened: as §1
[5] = test system: HOP-92; assay: Growth inhibition of human HOP92 cells after 48 hrs; conditions: HOP-92, 48 h; procedure, shortened: as §1
[6] = test system: NCI-H23; assay: Growth inhibition of human NCI-H23 cells after 48 hrs; conditions: Homo sapiens, NCI-H23, 48 h; for CC50: read-out: Log LC50 (the source's name) (converted); for TGI: read-out: pTGI (converted); procedure, shortened: as §1
[7] = test system: COLO 205; assay: Growth inhibition of human COLO205 cells after 48 hrs; conditions: COLO 205, 48 h; for TGI: read-out: pTGI (converted); procedure, shortened: as §1
[8] = test system: SW-620; assay: Growth inhibition of human SW620 cells after 48 hrs; conditions: SW-620, 48 h; for TGI: read-out: pTGI (converted); procedure, shortened: as §2
[9] = test system: SF-268; assay: Growth inhibition of human SF268 cells after 48 hrs; conditions: SF-268, 48 h; for TGI: read-out: pTGI (converted); procedure, shortened: as §1
[10] = test system: SF-539; assay: Growth inhibition of human SF539 cells after 48 hrs; conditions: SF-539, 48 h; for TGI: read-out: pTGI (converted); procedure, shortened: as §1
[11] = test system: SNB-75; assay: Growth inhibition of human SNB75 cells after 48 hrs; conditions: SNB-75, 48 h; procedure, shortened: as §2
[12] = test system: LOX IMVI; assay: Growth inhibition of human LOXIMVI cells after 48 hrs; conditions: for TGI: read-out: pTGI (converted); procedure, shortened: as §1
[13] = test system: Malme-3M; assay: Growth inhibition of human MALME3M cells after 48 hrs; conditions: for TGI: read-out: pTGI (converted); procedure, shortened: as §1
[14] = test system: SK-MEL-2; assay: Growth inhibition of human SK-MEL2 cells after 48 hrs; conditions: SK-MEL-2, 48 h; for TGI: read-out: pTGI (converted); procedure, shortened: as §1
[15] = test system: IGROV-1; assay: Growth inhibition of human IGROV1 cells after 48 hrs; conditions: IGROV-1, 48 h; procedure, shortened: as §1
[16] = test system: OVCAR-4; assay: Growth inhibition of human OVCAR4 cells after 48 hrs; conditions: OVCAR-4, 48 h; procedure, shortened: as §1
[17] = test system: SK-OV-3; assay: Growth inhibition of human SKOV3 cells after 48 hrs; conditions: SK-OV-3, 48 h; for TGI: read-out: pTGI (converted); procedure, shortened: as §2
[18] = test system: 786-0; assay: Growth inhibition of human 786-0 cells after 48 hrs; conditions: 786-0, 48 h; for TGI: read-out: pTGI (converted); procedure, shortened: as §1
[19] = test system: TK-10; assay: Growth inhibition of human TK10 cells after 48 hrs; conditions: TK-10, 48 h; for TGI: read-out: pTGI (converted); procedure, shortened: as §2
[20] = test system: UO-31; assay: Growth inhibition of human UO31 cells after 48 hrs; conditions: UO-31, 48 h; for TGI: read-out: pTGI (converted); procedure, shortened: as §2
[21] = test system: PC-3; assay: Growth inhibition of human PC3 cells after 48 hrs; conditions: PC-3, 48 h; for TGI: read-out: pTGI (converted); procedure, shortened: as §1
[22] = test system: NCI/ADR-RES; assay: Growth inhibition of human NCI/ADR-RES cells after 48 hrs; conditions: for TGI: read-out: pTGI (converted); procedure, shortened: as §1
[23] = test system: MDA-MB-435; assay: Growth inhibition of human MDA-MB435 cells after 48 hrs; conditions: MDA-MB-435, 48 h; procedure, shortened: as §1
[24] = test system: BT-549; assay: Growth inhibition of human BT549 cells after 48 hrs; conditions: BT-549, 48 h; procedure, shortened: as §1
[25] = test system: SR; assay: Growth inhibition of human SR cells after 48 hrs; procedure, shortened: as §2
[26] = read-out: Log LC50 (the source's name) (converted)

Question: With `CCCCN(CCCC)CCCn1c(=O)c2c3ccccc3n(C)c2n2nnc(-c3ccccc3)c12` as the compound, how does the GI50 [1] read?
Answer: 13.8 µM

Question: What about the TGI [1] of the same compound?
Answer: > 100 µM

Question: What about the GI50 [2] of the same compound?
Answer: 55 µM

Question: And the TGI [2]?
Answer: > 100 µM

Question: What about the GI50 [3] of the same compound?
Answer: 56.2 µM

Question: And the TGI ([3]; read-out: pTGI (converted))?
Answer: > 100 µM

Question: What about the GI50 [4] of the same compound?
Answer: 30.9 µM

Question: And the TGI [4]?
Answer: > 100 µM

Question: And the GI50 [5]?
Answer: 18.6 µM

Question: And the TGI ([5]; read-out: pTGI (converted))?
Answer: 44.7 µM

Question: And the CC50 [6]?
Answer: 12.9 µM

Question: And the TGI [6]?
Answer: 63.1 µM

Question: What about the GI50 [7] of the same compound?
Answer: 5.01 µM

Question: What about the TGI [7] of the same compound?
Answer: 63.1 µM

Question: And the GI50 [8]?
Answer: 26.3 µM

Question: What about the TGI [8] of the same compound?
Answer: > 100 µM

Question: And the GI50 [9]?
Answer: > 100 µM

Question: What about the TGI [9] of the same compound?
Answer: > 100 µM

Question: And the GI50 [10]?
Answer: 66.1 µM

Question: What about the TGI [10] of the same compound?
Answer: > 100 µM

Question: What about the GI50 [11] of the same compound?
Answer: 15.1 µM

Question: And the TGI ([11]; read-out: pTGI (converted))?
Answer: 56.2 µM

Question: What about the GI50 [12] of the same compound?
Answer: 28.2 µM

Question: What about the TGI [12] of the same compound?
Answer: > 100 µM

Question: And the GI50 [13]?
Answer: 28.2 µM

Question: And the TGI [13]?
Answer: 89.1 µM

Question: And the GI50 [14]?
Answer: > 100 µM

Question: And the TGI [14]?
Answer: > 100 µM

Question: What about the LC50 [15] of the same compound?
Answer: > 50.1 µM

Question: What about the GI50 [16] of the same compound?
Answer: 17.4 µM

Question: What about the TGI ([16]; read-out: pTGI (converted)) of the same compound?
Answer: 83.2 µM

Question: And the GI50 [17]?
Answer: 30.2 µM

Question: What about the TGI [17] of the same compound?
Answer: 30.2 µM

Question: And the GI50 [18]?
Answer: 38.9 µM

Question: What about the TGI [18] of the same compound?
Answer: > 100 µM

Question: What about the GI50 [19] of the same compound?
Answer: 1.91 µM

Question: What about the TGI [19] of the same compound?
Answer: 22.4 µM

Question: What about the GI50 [20] of the same compound?
Answer: 6.03 µM

Question: What about the TGI [20] of the same compound?
Answer: 46.8 µM

Question: What about the GI50 [21] of the same compound?
Answer: 18.2 µM

Question: What about the TGI [21] of the same compound?
Answer: 47.9 µM

Question: What about the GI50 [22] of the same compound?
Answer: 14.1 µM

Question: What about the TGI [22] of the same compound?
Answer: 67.6 µM

Question: Which results are given for `Cn1c2ccccc2c2c(=O)n(CCCC(=O)NCC(=O)N(C(=O)NC3CCCCC3)C3CCCCC3)c3c(-c4ccccc4)nnn3c21`?
Answer: GI50 [1]: 22.9 µM; LC50 [1]: > 50.1 µM; TGI [1]: > 100 µM; GI50 [23]: 25.1 µM; LC50 [23]: > 100 µM; TGI ([23]; read-out: pTGI (converted)): > 100 µM; GI50 [24]: 26.9 µM; CC50 [2, 26]: > 100 µM; TGI [2]: > 100 µM; GI50 [25]: 3.02 µM; LC50 [25]: 8.51 µM; TGI ([25]; read-out: pTGI (converted)): 5.13 µM; GI50 [4]: 15.1 µM; LC50 [4]: 87.1 µM; TGI [4]: 36.3 µM; GI50 [6]: 15.5 µM; CC50 [6]: 69.2 µM; TGI [6]: 33.1 µM; GI50 [7]: 2.82 µM; LC50 [7]: > 100 µM; TGI [7]: > 100 µM; GI50 [8]: 3.8 µM; LC50 (lethal concentration, 50% cell kill) [8]: > 100 µM; TGI [8]: > 100 µM; GI50 [9]: 15.1 µM; CC50 [9, 26]: > 100 µM; TGI [9]: > 100 µM; LC50 (concentration killing 50% of cells) [10]: > 100 µM; TGI [10]: 57.5 µM; GI50 [12]: 13.2 µM; LC50 (lethal concentration, 50% cell kill) [12]: > 100 µM; TGI [12]: 97.7 µM; GI50 [13]: 46.8 µM; LC50 [13]: > 100 µM; TGI [13]: > 100 µM; GI50 [14]: 33.1 µM; LC50 [14]: > 100 µM; TGI [14]: > 100 µM; GI50 [15]: 2.82 µM; LC50 [15]: > 100 µM; TGI ([15]; read-out: pTGI (converted)): 33.1 µM; LC50 [17]: 33.9 µM; TGI [17]: 18.6 µM; GI50 [18]: 18.6 µM; LC50 [18]: > 100 µM; TGI [18]: 44.7 µM; GI50 [19]: > 100 µM; LC50 [19]: > 100 µM; TGI [19]: > 100 µM; GI50 [20]: 31.6 µM; LC50 [20]: > 100 µM; TGI [20]: > 100 µM; GI50 [21]: 22.9 µM; LC50 [21]: > 100 µM; TGI [21]: > 100 µM; GI50 [22]: 15.5 µM; LC50 (concentration killing 50% of cells) [22]: 72.4 µM; TGI [22]: 33.9 µM
